Assay outcomes (PubChem)
Sampled rows, rich in hits. Any-hit rate of the full collection: about 2.6%.
T cell modulator: modulates CD8 T cell binding to vesicles; AID 2052; response (vesicle binding), % at 7 µM; 2C CD8+ T cell-vesicle binding, flow cytometry; active compounds read low; 0.068% of 330,000 active;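 active = response, share of CD8 T cells binding vesicles, and their 90th percentile fluorescence all below set limits, cut at about 80% in these data, passing the limit was not always enough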;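 note: values below 100% mean blocked vesicle binding to the CD8+ T cells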
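Material: murine 2C transgenic CD8+ T lymphocytes / Also added: QL9-peptide-loaded Drosophila micro-vesicles bearing Ld, ICAM-1 and B7-1 / Schedule: binding step 1.5 h, 37 °C, antibody labelling 20 min, ice / Signal: flow cytometry, PE anti-B7-1 (FL2) versus Alexa647 anti-CD8 (FL8), PFA-fixed / Evaluation: percent CD8+ FL2 mean versus row control / Benchmarks: naked versus QL9-loaded vesicles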
Myeloid diff 2: compounds promoting myeloid differentiation; 1% of 360,000 active; calls only at 10 µM; ER-HoxA9 myeloid progenitors, lysozyme-GFP differentiation, flow cytometry; AID 624256;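 active = normalized GFP-positive differentiation at or above the plate's own cutoff, the solvent-only control mean plus 3 SD; inconclusive = no clear call, values can overlap the other calls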;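 note: cells exposed to compound for four days before flow analysis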
Rce1 inh: blocks yeast Ras-converting enzyme | AID 2563 | calls only | 0.27% of 290,000 active | yeast membranes, quenched prenylated peptide cleavage fluorescence | Q03530;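 active = fall in fluorescence gain of 50% or more versus controls, with final raw signal at or below 3038400; inconclusive = same 50% fall but final raw signal above 3038400; inactive = fall in fluorescence gain under 50%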;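 note: plate controls were neutral control wells for no effect and wells lacking membranes for full effect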
GRK2 aptamer HTS: inhibitors of human GRK2 displacing RNA aptamer | bead flow cytometry, FAM-aptamer displacement from GRK2 | inhibition of aptamer binding, % at 10 µM | 0.59% of 330,000 active | AID 488847;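 active = inhibition of aptamer binding above 40%, roughly 3 SD of noise, on plates passing a quality check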;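 note: median bead fluorescence of bound FAM aptamer so fluorescent compounds give negative values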
SKN-1 inh: C. elegans SKN-1 inhibition; AID 624304; inhibition, % at 21.8 µM; C. elegans VP596 Pgst-4::GFP/RFP ratio, acrylamide-induced, 24 h; 0.49% of 360,000 active;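 active = interference check ratio from 0.5 to 1.5 plus GFP to RFP signal ratio inhibition reaching or exceeding a fixed threshold, cut at about 30% in these data, passing the limit was not always enough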
Rin1-Abl PPI inh: human Rin1-Abl interaction inhibition; TR-FRET Rin1/Abl binding, biochemical; 0.4% of 360,000 active; AID 588664; inhibition, % at 7.35 µM; in the data active = inhibition above about 5%, passing the limit was not always enough
Myeloid diff: myeloid differentiation induction; 2% of 2,300 active; AID 651706; calls only; ER-HoxA9 myeloid progenitors, GFP/Mac1 double-positive flow; shares compounds with Myeloid diff 2;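 active = share of green or green-and-red cells above 9 and 9% in run 1 or 4 and 3% in run 2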
GFP autofluor: flagged as fluorescent in myeloid differentiation counter-screen. fluorescence response, % (no concentration beside the values). ER-HoxA9 myeloid progenitors, no estrogen, GFP autofluorescence flow cytometry; vehicle wells 0%, positive control 100%. 7.4% of 2,300 active. shares compounds with Myeloid diff 2. AID 651707;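 active = over 5% cells positive for green fluorescent reporter, or over 2% positive for both it and APC stain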;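 note: range taken on the double positive population between DMSO and positive control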
* hit, by the source's call; i = inactive; u = inconclusive; x = no result shown; + = active, no number.

SMILES	T cell modulator	Myeloid diff 2	Rce1 inh	GRK2 aptamer HTS	SKN-1 inh	Rin1-Abl PPI inh	Myeloid diff	GFP autofluor
CCn1cc(C(=O)NCCC(C)C)c(=O)c2cc(F)c(N3CCN(C(=O)c4ccco4)CC3)cc21	358.6	i	i	2.0	-4.8	-0.6	x	x
CCOC(=O)Nc1nc(C)c(C(=O)c2ccc(Cl)cc2)s1	294.7	i	i	0.0	-13.4	-2.7	i	0.0
Cc1cc(/C=C(\C#N)C(=O)O)c(C)n1CC(C)C	541.1	+	x	1.0	-9.2	-4.8	i	0.6
CN(C)/C=N/c1c(C#N)cnn1-c1ccccc1	294.9	i	i	2.0	6.9	0.6	x	x
CCOc1ccc(NC(=S)N2c3ccccc3CC2C)cc1 (centres undefined)	339.3	i	i	0.0	-13.4	-4.0	i	0.0
Cn1cc(-c2cccc(C(F)(F)F)c2)cc(C#N)c1=O	217.5	+	i	4.0	24.5	2.2	i	0.0
COC(=O)c1cnc(Nc2nc(C(N)c3ccccc3Cl)cs2)nc1C(F)(F)F (centres undefined)	x	i	x	x	4.1	2.0	x	x
COc1ccc(-c2csc(C(NC(C)=O)c3cccc(F)c3)n2)cn1 (centres undefined)	x	+	x	x	-7.5	1.7	i	0.6
CC[C@H](C)[C@H](NC(N)=O)C(=O)Nc1ccc(S(=O)(=O)NC(C)C)cc1	303.4	i	i	1.0	10.8	-2.0	x	x
CCCCCCCC(=O)NNC(=O)c1ccc(F)cc1	497.5	i	i	3.0	2.4	-1.5	i	0.7
Cc1ccc(N(C(=O)Cn2nnc(-c3cccs3)n2)C(C(=O)NC2CCCC2)c2ccncc2)cc1 (centres undefined)	570.3	i	i	0.0	-5.3	-4.1	i	0.0
Cc1ccc(NC(=O)c2cc(N3C(=O)CCC3=O)ccc2N2CCOCC2)cc1	273.0	i	i	4.0	1.2	-4.4	x	x
CCCCCCOC(=O)C(C#N)c1nc2ccccc2nc1N1CCN(CC)CC1 (centres undefined)	125.6	+	i	3.0	22.6	-4.7	i	0.0
COc1ccc(NS(=O)(=O)c2cccc(C(=O)NNC(=O)COc3ccccc3)c2)cc1	425.7	+	i	1.0	10.2	1.7	i	0.3
CN=C(NC)SC1CC(=O)N(c2ccccc2)C1=O (centres undefined)	111.6	i	i	1.0	-24.4	4.8	i	0.3
CC(C)=CCC/C(C)=C/CNC(=O)C[C@H]1C[C@H](C(=O)N2CCOCC2)[C@@]2(C)c3[nH]c4cc(-c5ccco5)ccc4c3CCN2C1=O	x	i	x	2.0	26.3	0.7	x	x
CCNc1nc(-c2cc(C)n(Cc3ccco3)c2C)cs1	i	i	i	0.0	4.7	2.4	x	x
CCCCCNC(=O)C1CCC(Cn2c(=S)[nH]c3ccccc3c2=O)CC1 (centres undefined)	150.6	i	i	7.0	8.7	-2.6	x	x
CC(C)(C)OC(=O)N1CCc2onc(-c3ccccc3[N+](=O)[O-])c2C1=O	x	i	x	x	-11.6	x	x	x
CS(=O)(=O)c1ccc(Nc2nc(C(N)CCc3ccccc3)cs2)cc1 (centres undefined)	x	i	x	x	20.5	0.9	x	x
O=C(Nc1ccccc1)c1ccc(-c2ccccc2Cl)o1	551.5	i	i	7.0	-7.8	1.0	x	x
COC(=O)c1cc(Br)c(=O)n(CCN2CCOCC2)c1	160.6	i	i	0.0	1.1	0.7	x	x
O=C(O)CCNC(=O)/C(=C\C=C\c1ccccc1)NC(=O)c1ccccc1	181.4	i	i	6.0	8.0	0.2	i	0.9
Nc1cccc(-c2cn3cc(C(F)(F)F)cc(Cl)c3n2)c1	863.7	i	i	0.0	-21.6	-1.9	x	x
O=c1[nH]c(SCc2ccccc2)nc2c1sc1ccccc12	207.0	+	i	2.0	-0.5	-6.6	i	0.0
SMILES	T cell modulator	Myeloid diff 2	Rce1 inh	GRK2 aptamer HTS	SKN-1 inh	Rin1-Abl PPI inh	Myeloid diff	GFP autofluor
N#C/C(=C\c1ccc(/C=C(/C#N)c2nn(CCO)c(N)c2C#N)cc1)c1nn(CCO)c(N)c1C#N	105.2	i	i	0.0	1.9	-1.2	i	1.2
CN(C)CCN1CCc2ccccc21	504.3	+	i	0.0	28.6	-3.3	i	0.0
COc1cc(NC(=O)N2CCc3nc(NCc4cccc(Oc5ccccc5)c4)ncc3C2)cc(OC)c1OC	x	i	x	x	16.5	5.0	x	x
COC(=O)c1cc(S(=O)(=O)N2CCOCC2)ccc1Sc1ccccc1N	67.8	i	i	3.0	-6.7	5.9	i	0.3
COc1ccccc1NC(=O)Nc1c(C)n(C)n(-c2ccccc2)c1=O	326.7	i	i	0.0	5.1	-1.9	i	0.0
Cc1cnc(NC(=O)CSc2ccccc2)s1	383.9	+	i	2.0	3.4	5.0	i	0.0
COc1ccc(NC(=O)c2ccc3nccnc3c2)cc1	180.4	i	i	0.0	4.6	1.2	i	0.0
Cc1ccc(S(=O)(=O)N(C)C)cc1NC(=S)NCCc1ccccn1	403.5	i	i	0.0	2.3	3.1	i	0.3
O=C(O)COc1ccccc1C=NNc1ccc([N+](=O)[O-])cc1S(=O)(=O)Nc1ccc(Cl)cc1	246.9	i	x	6.0	11.7	1.9	x	x
O=C1c2cc(CO)cc(O)c2C(=O)c2c(O[C@@H]3OC(CO)[C@@H](O)[C@@H](O)[C@@H]3O)cccc21 (some centres undefined)	463.8	i	i	1.0	10.8	-8.6	x	x
O=C(NC1CCCCCCC1)C1CCN(c2nc3ccccc3o2)CC1	606.8	i	i	6.0	-5.3	2.2	i	0.6
COc1ccc(N2CCN(C(=O)c3ccc(NS(=O)(=O)c4cccc(F)c4)cc3)CC2)cc1	370.4	i	i	1.0	-9.1	1.7	i	0.6
CC(C)(C)c1cc(C(=O)N/N=C/c2ccc(F)cc2)n(-c2ccccc2)n1	388.1	i	i	0.0	9.9	2.1	x	x
CCN1C(=O)[C@@H]2[C@@H](c3ccc(-c4cccc(Cl)c4)c(OC)c3)N3CCCC[C@@]3(C(=O)OC)[C@@H]2C1=O	629.4	+	i	5.0	7.5	2.0	i	0.3
Cc1nc(N)c(C#N)c(-c2cccnc2)c1C	597.1	+	i	3.0	10.5	-3.5	i	0.3
CCn1cc(C(=O)OCC(=O)Nc2ccc(C(C)C)cc2)c(=O)c2ccc(C)nc21	251.6	i	i	0.0	14.1	0.6	x	x
COc1ccccc1C(CCNCc1ccc(N(C)C)cc1)c1ccc(OC(C)C)cc1 (centres undefined)	395.9	i	i	0.0	-5.6	0.8	i	0.0
CCOc1nc(C)cc(C)c1S(=O)(=O)c1cccc(Cl)c1	364.9	i	i	2.0	14.1	-0.2	x	x
Cc1cc(=O)[nH]c(SCCOc2cccc(C(F)(F)F)c2)n1	i	x	i	0.0	-3.4	5.7	i	3.4
O=C(Nc1nc(-c2cccnc2)cs1)c1ccccc1[N+](=O)[O-]	i	i	i	0.0	-5.4	2.0	x	x
O=C(NCCCn1ccnc1)NC(C(F)(F)F)C(F)(F)F	534.7	i	i	1.0	-5.2	2.3	i	0.0
